Results as given in ChEMBL document CHEMBL2062467, “Design, synthesis, antimicrobial, anti-inflammatory and analgesic activity of novel isoxazolyl pyrimido[4,5-b]quinolines and isoxazolyl chromeno[2,3-d]pyrimidin-4-ones” (2012).
In brackets after ≈: the same amount, converted by molar mass.

Experiments:
Assay type in all cases: functional
Rattus norvegicus [1] = assay: Analgesic activity in Albino rat assessed as reaction time at 10 mg/kg, po after 1 hr by Hot plate test
Method in brief: (§1)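 Hot plate test of central analgesia in rats, six per group, with a vehicle control group and an Indomethacin group (10 mg/kg po). Test compounds were given orally at 10 mg/kg. Reaction time was read at 0, 1 and 2 h. Values are the mean of six, ± S.E., also expressed as % increase over basal. Statistics used ANOVA/LSD; Dunnett's test vs control (P < 0.05).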

Rattus norvegicus [2] = assay: Analgesic activity in Albino rat assessed as reaction time at 10 mg/kg, po after 2 hrs by Hot plate test; method in brief: as §1
Bacillus subtilis = assay: Antibacterial activity against Bacillus subtilis MTCC 441 after 24 hrs by broth dilution method; settings: MTCC 441, 24 h
Method in brief: (§2)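 Broth dilution MIC in autoclaved nutrient broth tubes. Test compound was dissolved in acetone, and 100 mg/mL (so in the source) was added to the first tube, then serially diluted across the tubes.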

[3] = tested on: Lysinibacillus sphaericus; assay: Antibacterial activity against Bacillus sphaericus MTCC 511 after 24 hrs by broth dilution method; settings: MTCC 511, 24 h; method in brief: as §2
Staphylococcus aureus = assay: Antibacterial activity against Staphylococcus aureus MTCC 96 after 24 hrs by broth dilution method; settings: MTCC 96, 24 h; method in brief: as §2
Pseudomonas aeruginosa = assay: Antibacterial activity against Pseudomonas aeruginosa MTCC 741 after 24 hrs by broth dilution method; settings: MTCC 741, 24 h; method in brief: as §2
Klebsiella aerogenes = assay: Antibacterial activity against Klebsiella aerogenes MTCC 39 after 24 hrs by broth dilution method; settings: MTCC 39, 24 h; method in brief: as §2
[4] = tested on: Chromobacterium violaceum; assay: Antibacterial activity against Chromobacterium violaceum MTCC 2656 after 24 hrs by broth dilution method; settings: MTCC 2656, 24 h; method in brief: as §2
Fusarium oxysporum = assay: Antifungal activity against Fusarium oxysporum after 72 to 96 hrs by agar cup method
Method in brief: (§3)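 Agar cup assay on potato dextrose agar. Plates were spread with 0.5 mL of a one-week-old fungal spore suspension, and 6 mm cups were bored into the agar. Different concentrations of compound in acetone were added to the cups. Acetone and clotrimazole served as controls. Plates were held at room temperature for 72–96 h.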

[5] = Antifungal activity against Verticillium dahliae after 72 to 96 hrs by agar cup method; method in brief: as §3
Alternaria solani = assay: Antifungal activity against Alternaria solani after 72 to 96 hrs by agar cup method; method in brief: as §3
Rhizoctonia solani = assay: Antifungal activity against Rhizoctonia solani after 72 to 96 hrs by agar cup method; method in brief: as §3
Colletotrichum truncatum = assay: Antifungal activity against Colletotrichum capsici after 72 to 96 hrs by agar cup method; method in brief: as §3
Pythium aphanidermatum = assay: Antifungal activity against Pythium aphanidermatum after 72 to 96 hrs by agar cup method; method in brief: as §3

Compound	Time (Rattus norvegicus [1])	Time (Rattus norvegicus [2])	MIC (Bacillus subtilis)	MIC [3]	MIC (Staphylococcus aureus)	MIC (Pseudomonas aeruginosa)	MIC (Klebsiella aerogenes)	MIC [4]	MIC (Fusarium oxysporum)	MIC [5]	MIC (Alternaria solani)	MIC (Rhizoctonia solani)	MIC (Colletotrichum truncatum)	MIC (Pythium aphanidermatum)
COc1ccc2c(c1)c(CC(=O)O)c(C)n2C(=O)c1ccc(Cl)cc1 [INDOMETHACIN]	21.8 s	22.4 s												
Cc1ccc(/C=C/c2onc(C)c2N2CN=C3Oc4ccc(Cl)cc4C=C3C2=O)cc1	19.1 s	24.7 s	14 µg/mL (≈ 32.4 µM)	16 µg/mL (≈ 37 µM)	15 µg/mL (≈ 34.7 µM)	11 µg/mL (≈ 25.5 µM)	18 µg/mL (≈ 41.7 µM)	18 µg/mL (≈ 41.7 µM)	9 µg/mL (≈ 20.8 µM)	10 µg/mL (≈ 23.2 µM)	8 µg/mL (≈ 18.5 µM)	11 µg/mL (≈ 25.5 µM)	12 µg/mL (≈ 27.8 µM)	9 µg/mL (≈ 20.8 µM)
Cc1ccc2c(c1)C=C1C(=O)N(c3c(C)noc3/C=C/c3ccccc3)CN=C1O2	21.2 s	21.5 s	15 µg/mL (≈ 37.7 µM)	18 µg/mL (≈ 45.3 µM)	16 µg/mL (≈ 40.3 µM)	12 µg/mL (≈ 30.2 µM)	15 µg/mL (≈ 37.7 µM)	18 µg/mL (≈ 45.3 µM)	20 µg/mL (≈ 50.3 µM)	22 µg/mL (≈ 55.4 µM)	20 µg/mL (≈ 50.3 µM)	24 µg/mL (≈ 60.4 µM)	18 µg/mL (≈ 45.3 µM)	22 µg/mL (≈ 55.4 µM)
Cc1noc(/C=C/c2ccccc2)c1N1CN=C2Oc3ccccc3C=C2C1=O	17.7 s	15.7 s	18 µg/mL (≈ 46.9 µM)	12 µg/mL (≈ 31.3 µM)	16 µg/mL (≈ 41.7 µM)	14 µg/mL (≈ 36.5 µM)	18 µg/mL (≈ 46.9 µM)	18 µg/mL (≈ 46.9 µM)	16 µg/mL (≈ 41.7 µM)	18 µg/mL (≈ 46.9 µM)	20 µg/mL (≈ 52.2 µM)	12 µg/mL (≈ 31.3 µM)	20 µg/mL (≈ 52.2 µM)	18 µg/mL (≈ 46.9 µM)
Cc1noc(/C=C/c2ccccc2)c1-n1c(C)nc2nc3ccc(Cl)cc3cc2c1=O	21.2 s	21.5 s	8 µg/mL (≈ 18.7 µM)	16 µg/mL (≈ 37.3 µM)	9 µg/mL (≈ 21 µM)	10 µg/mL (≈ 23.3 µM)	7 µg/mL (≈ 16.3 µM)	5 µg/mL (≈ 11.7 µM)	8 µg/mL (≈ 18.7 µM)	9 µg/mL (≈ 21 µM)	10 µg/mL (≈ 23.3 µM)	11 µg/mL (≈ 25.6 µM)	11 µg/mL (≈ 25.6 µM)	15 µg/mL (≈ 35 µM)
Cc1ccc(/C=C/c2onc(C)c2-n2c(C)nc3nc4ccc(Cl)cc4cc3c2=O)cc1	20.8 s	22.3 s	12 µg/mL (≈ 27.1 µM)	11 µg/mL (≈ 24.8 µM)	10 µg/mL (≈ 22.6 µM)	10 µg/mL (≈ 22.6 µM)	14 µg/mL (≈ 31.6 µM)	12 µg/mL (≈ 27.1 µM)	10 µg/mL (≈ 22.6 µM)	11 µg/mL (≈ 24.8 µM)	13 µg/mL (≈ 29.4 µM)	12 µg/mL (≈ 27.1 µM)	14 µg/mL (≈ 31.6 µM)	10 µg/mL (≈ 22.6 µM)
Cc1noc(/C=C/c2ccccc2)c1-n1c(C)nc2nc3ccccc3cc2c1=O	14.8 s	16.5 s	20 µg/mL (≈ 50.7 µM)	22 µg/mL (≈ 55.8 µM)	20 µg/mL (≈ 50.7 µM)	24 µg/mL (≈ 60.8 µM)	20 µg/mL (≈ 50.7 µM)	20 µg/mL (≈ 50.7 µM)	16 µg/mL (≈ 40.6 µM)	14 µg/mL (≈ 35.5 µM)	10 µg/mL (≈ 25.4 µM)	12 µg/mL (≈ 30.4 µM)	15 µg/mL (≈ 38 µM)	18 µg/mL (≈ 45.6 µM)
COc1ccc2c(c1)C=C1C(=O)N(c3c(C)noc3/C=C/c3ccccc3)CN=C1O2	21.3 s	13.4 s	18 µg/mL (≈ 43.5 µM)	12 µg/mL (≈ 29 µM)	22 µg/mL (≈ 53.2 µM)	24 µg/mL (≈ 58.1 µM)	17 µg/mL (≈ 41.1 µM)	18 µg/mL (≈ 43.5 µM)	12 µg/mL (≈ 29 µM)	20 µg/mL (≈ 48.4 µM)	18 µg/mL (≈ 43.5 µM)	12 µg/mL (≈ 29 µM)	17 µg/mL (≈ 41.1 µM)	23 µg/mL (≈ 55.6 µM)
